Results as given in ChEMBL document CHEMBL3244368, “[3-(1,4-Cyclohexadienyl)-L-alanine,8-lysine]vasopressin: synthesis and some pharmacological properties” (J Med Chem, 1979).
Starred links: 1 amine or outer side, 2 acyl side, 3 side chain; linkers in the order of their positions; H or OH if unused. Non-standard residues stand in square brackets, D forms with d. Residues, ends and D or L forms follow the SMILES beside them. *: point of attachment. X1 = O=C([C@H](CC1=CCC=CC1)N[*:1])[*:2]; Tos = Cc1ccc(S(=O)(=O)*)cc1; Cbz = O=C(OCc1ccccc1)*; Bn = c1ccc(C*)cc1

How the values were obtained:
[1] = Stability of the compound in 0.2 M potassium phosphate buffer at pH 7.7 assessed as hydrolysis by measuring Tyr level in presence of alpha-amylase preparation; assay type: ADME
[2] = Stability of the compound in 0.2 M potassium phosphate buffer at pH 7.7 assessed as hydrolysis by measuring Gly level in presence of alpha-amylase preparation; assay type: ADME
[3] = Stability of the compound in 0.2 M potassium phosphate buffer at pH 7.7 assessed as hydrolysis by measuring Asn/Gln level in presence of alpha-amylase preparation; assay type: ADME
[4] = Stability of the compound in 0.2 M potassium phosphate buffer at […] assessed as hydrolysis by measuring Tyr level in presence of alpha-amylase preparation and cyclohexadiene; assay type: ADME
Procedure, shortened: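 Aspergillus oryzae α-amylase preparation, 1 mg per 0.9 µmol peptide, in potassium phosphate buffer pH 7, with 1,4-cyclohexadiene (10 µL) and toluene, under N2, 37 °C, 17 h. Adjusted to pH 2.2 for amino acid analysis. Phe from a control of constituent amino acids plus enzyme subtracted to give Phe in residue 3.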

[5] = Stability of the compound in potassium phosphate buffer at pH 7 assessed as hydrolysis by measuring Phe level in presence of alpha-amylase preparation
[6] = Stability of the compound in potassium phosphate buffer at pH 7 assessed as hydrolysis by measuring DiHPe level in presence of alpha-amylase preparation
[7] = Stability of the compound in potassium phosphate buffer at pH 7 assessed as hydrolysis by measuring Phe level in presence of alpha-amylase preparation and cyclohexadiene
[8] = Stability of the compound in potassium phosphate buffer at pH 7 assessed as hydrolysis by measuring DiHPe level in presence of alpha-amylase preparation and cyclohexadiene

Drug degradation [1]: 77 mol%
Drug degradation [2]: 18 mol%
Drug degradation [3]: 67 mol%
Drug degradation [4]: 73 mol%
Drug degradation [5]: 3.9 mol%
Drug degradation [6]: 57.6 mol%
Drug degradation [7]: 4.4 mol%
Drug degradation [8]: 52.4 mol%
SMILES: Cc1ccc(S(=O)(=O)NCCCC[C@H](NC(=O)[C@@H]2CCCN2C(=O)[C@H](CSCc2ccccc2)NC(=O)[C@H](CC(N)=O)NC(=O)[C@H](CCC(N)=O)NC(=O)[C@H](CC2=CCC=CC2)NC(=O)[C@H](Cc2ccc(OCc3ccccc3)cc2)NC(=O)[C@H](CSCc2ccccc2)NC(=O)OCc2ccccc2)C(=O)NCC(N)=O)cc1 (Cbz-C(Bn)Y(Bn)[X1]QNC(Bn)PK(Tos)G-NH2)
